Source: ChEMBL document CHEMBL1649083, “Discovery of novel inhibitors of the NorA multidrug transporter of Staphylococcus aureus” (2011)

Biological target: T1, Quinolone resistance protein NorA (Staphylococcus aureus) (UniProt P0A0J7)
T1 sequence (whole entry): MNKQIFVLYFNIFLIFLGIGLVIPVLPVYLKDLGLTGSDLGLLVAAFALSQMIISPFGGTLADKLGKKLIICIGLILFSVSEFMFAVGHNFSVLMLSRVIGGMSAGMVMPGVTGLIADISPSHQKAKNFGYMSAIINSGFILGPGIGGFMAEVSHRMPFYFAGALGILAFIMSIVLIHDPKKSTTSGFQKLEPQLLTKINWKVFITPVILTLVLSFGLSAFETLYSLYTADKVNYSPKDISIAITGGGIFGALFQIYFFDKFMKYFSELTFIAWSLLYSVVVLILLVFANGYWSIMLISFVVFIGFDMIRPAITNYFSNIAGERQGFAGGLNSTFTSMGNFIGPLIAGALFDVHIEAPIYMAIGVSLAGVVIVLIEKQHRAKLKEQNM
Experiment: Inhibition of NorA in Staphylococcus aureus 1199B assessed as reduction in ethidium bromide efflux at 50 uM by fluorimetry after 5 mins
In short: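 S. aureus SA-1199B (NorA overexpressing via promoter up-mutation; GrlA A116E), EtBr-loaded cells. EtBr loss measured fluorometrically over a 5 min time course, in duplicate, as mean total efflux. Percent reduction calculated versus efflux without compound. Test compound at 50 μM; increasing concentrations were also run for dose-response profiles.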

Structure (SMILES) | inhibition
COc1cc(/C=C2\S/C(=N\c3ccccc3)N([C@@H]3CCCC[C@@H]3C)C2=O)ccc1OCC(=O)O | 32.6%
CCCOc1ccc(-c2cc(=O)c3ccccc3n2CCN(CC)CC)cc1 | 57.3%
CC(C)Oc1ccc(-c2cc(=O)c3ccccc3n2C)cc1 | 10.3%
Cc1ccc(N2CCN(C3=Nc4cc(Cl)ccc4Oc4ccccc43)CC2)cc1 | 35.1%
C[C@H](O)c1cccc(NC(=O)CC(c2ccccc2)c2ccccc2)c1 | 31.4%
Cc1ccc([C@H]2C(C#N)=C(N)Oc3cc(C)oc(=O)c32)o1 | 0%
CCOC(=O)c1cn(C2CC2)c2c(C)c(N3CCC4=C(C3)C(O)CCS4)c(N)cc2c1=O (centres undefined) | 47.3%
COc1ccc(OC[C@@H]2CN(C)CC[C@H]2c2ccccc2)cc1 (relative stereo) | 50%
OCCN1CCN(CC/C=C2\c3ccccc3Sc3ccc(C(F)(F)F)cc32)CC1 | 72%
c1ccc(CCN(Cc2ccccc2)Cc2cccc(OCc3ccccc3)c2)cc1 | 0%
CN1CC[C@H](c2ccc(F)cc2)[C@@H](COc2ccc3c(c2)OCO3)C1 | 85%
CCC(C)N1C(=O)S/C(=C\c2ccc(-c3cc(C(=O)O)ccc3Cl)o2)C1=O (centres undefined) | 74.7%
Cc1ccc(S(=O)(=O)Nc2ccc3c(c2)ncn3-c2ccccc2)cc1 | 0%
CCOC(=O)c1cn(C2CC2)c2cc(N3CCC4=C(C3)/C(=N/OC)CCS4)c(N)cc2c1=O | 74.5%
OCCN1CCN(CCCN2c3ccccc3Sc3ccc(C(F)(F)F)cc32)CC1 | 75%
Cn1c(-c2ccc(OCCN3CCCCC3)cc2)cc(=O)c2ccccc21 | 19.8%
CCOc1ccc(-c2cc(=O)c3ccccc3n2C)cc1 | 10.8%
COc1ccccc1CNCc1cccc(C(F)(F)F)c1 | 30%
CCOC(=O)Nc1ccc2c(c1)N(C(=O)CCN1CCN(CCO)CC1)c1ccccc1CC2 | 0%
c1ccc(C2=Nc3ccccc3SC2)cc1 | 0%
CCOC(=O)c1cn(C2CC2)c2cc(N3CCC4=C(C3)C(=O)C(C)CS4)c(N)cc2c1=O (centres undefined) | 63.5%
Cn1c(-c2ccc(OCCN3CCOCC3)cc2)cc(=O)c2ccccc21 | 0%
COc1ccc(OC[C@H]2CN(C)CC[C@@H]2c2ccccc2)cc1 | 47%
O=C1NC(=O)/C(=C/c2ccc(-c3cc(C(=O)O)ccc3Cl)o2)S1 | 15.5%

Structure (SMILES) | inhibition
CSc1ccc2c(c1)N(CCC1CCCCN1C)c1ccccc1S2 (centres undefined) | > 88%
CCOC(=O)c1cn(C2CC2)c2cc(N3CCC4=C(C3)C(=O)CCS4)c(N)cc2c1=O | 35.7%
CCCOc1ccc(-c2cc(OCCN(CC)CC)c3ccccc3n2)cc1 | 93.4%
CCCOc1ccc(-c2cc(=O)c3ccccc3s2)cc1 | 6.3%
CN1C(=O)S/C(=C/c2ccc(-c3cc(C(=O)O)ccc3Cl)o2)C1=O | 20.9%
CN1CCN(CCCN2c3ccccc3Sc3ccc(Cl)cc32)CC1 | > 78%
COc1ccc(/C=C/C(=O)NCCc2c[nH]c3ccccc23)cc1OC | 84%
CCCOc1ccc(-c2cc(=O)c3ccccc3o2)cc1 | 32.4%
CCCOc1ccc(C2=CSc3ccccc3N2C)cc1 | 0%
CCCOc1ccc(-c2cc(=O)c3ccccc3n2CCN2CCCCC2)cc1 | 75.1%
Cc1cc(C)cc(/N=C2\S/C(=C\c3ccc(C(=O)O)cc3)C(=O)N2c2cc(C)cc(C)c2)c1 | 55%
COc1ccccc1C1=Nc2ccccc2SC1 | 0%
Fc1ccc([C@@H]2CCNC[C@H]2COc2ccc3c(c2)OCO3)cc1 | 73%
Cn1c(-c2ccc(O)cc2)cc(=O)c2ccccc21 | 0%
N#Cc1c(SCc2ccc(Cl)nc2)nc2c(c1C(F)(F)F)CCCC2 | 41.3%
CCOC(=O)c1cn(C2CC2)c2cc(N3CCC4=C(C3)/C(=N/OC)C(C)CS4)c(F)cc2c1=O (centres undefined) | 86.9%
CCCOc1ccc(-c2cc(=O)c3cc(OC)c(O)cc3n2C)cc1 | 9.1%
Fc1ccc(C2=Nc3ccccc3SC2)cc1 | 0%
COCCN1C(=O)/C(=C/c2ccc(O[C@@H](C)C(=O)O)c(OC)c2)S/C1=N\c1ccccc1 | 10.6%
N#Cc1c(SCc2ccc(C(=O)O)cc2)nc2c(c1C(F)(F)F)CCCCC2 | 67.1%
CCOC(=O)CCSc1nc2c(c(C(F)(F)F)c1C#N)CC(C(C)(C)C)CC2 (centres undefined) | 25.2%
NS(=O)(=O)c1ccc(NC2=NC(=O)C(CC(=O)O)S2)cc1 (centres undefined) | 0%
COc1ccc(-c2cc(=O)c3ccccc3n2C)cc1 | 0%
CCOC(=O)c1cn(C2CC2)c2c(C)c(N3CCC4=C(C3)C(=O)CCS4)c(N)cc2c1=O | 36.8%

Structure (SMILES) | inhibition
Cn1c(-c2ccc(O)cc2)cc(=O)c2cc(O)c(O)cc21 | 0%
CCCCOc1ccc([C@H]2C(C#N)=C(N)Oc3cc(N(CC)CC)ccc32)cc1 | 20.5%
CCN(CC)CCOc1cc(-c2ccc(OCCN3CCCCC3)cc2)nc2ccccc12 | 65.6%
COc1cc(/C=C2/SC(Nc3ccccc3F)=NC2=O)ccc1OCC(=O)O | 11.9%
CCOC(=O)C1SC(NC(=S)NC(=O)c2ccccc2)=NC1C (centres undefined) | 23.2%
Cc1ccc(N(CC(=O)Nc2ccc(C(N)=O)cc2)S(=O)(=O)c2ccccc2)cc1C | 0.6%
COc1cc(/C=C2\S/C(=N\c3ccccc3)N(c3ccccc3)C2=O)cc(Cl)c1OCC(N)=O | 18.3%
CCN(CC)CCOc1ccc(-c2cc(=O)c3ccccc3n2C)cc1 | 1.7%
CCCOc1ccc(-c2cc(O)c3ccccc3n2)cc1 | 0%
CCOC(=O)c1cn(C2CC2)c2c(C)c(N3CCC4=C(C3)C(=O)C(C)CS4)c(N)cc2c1=O (centres undefined) | 50.5%
CCc1c(O)nc(SCC(=O)Nc2nc3ccccc3s2)[nH]c1=O | 19.1%
N#Cc1c(C(F)(F)F)cc(Cc2ccccc2)nc1SCc1ccc(C(=O)O)cc1 | 41.8%
COc1cc2c(=O)cc(-c3ccccc3)n(C)c2cc1OC | 9.4%
Cc1sc([C@@H]2C(C#N)=C(N)OC3=C2C(=O)CC(C)(C)C3)cc1COc1ccc(Br)cc1 | 0%
CC(C)N1C(=O)S/C(=C/c2cc(Br)ccc2OCc2ccc(C(=O)O)cc2)C1=O | 3.1%
CCOC(=O)CCCSc1nc2c(c(C(F)(F)F)c1C#N)CC(C)CC2 (centres undefined) | 48.6%
COc1cccc(CNC(C)C(O)c2ccccc2)c1 (centres undefined) | 2.8%
CCOC(=O)c1cn(C2CC2)c2cc(N3CCC4=C(C3)/C(=N/OC)C(C)CS4)c(N)cc2c1=O (centres undefined) | 19.7%
Cc1c(NS(=O)(=O)c2ccc(F)cc2)c(=O)n(-c2ccccc2)n1C | 3.2%
CCCOc1ccc(-c2cc(=O)c3cc(OC)c(OC)cc3n2C)cc1 | 0%
CCOC(=O)c1cn(C2CC2)c2c(C)c(N3CCC4=C(C3)/C(=N/OC)C(C)CS4)c(N)cc2c1=O (centres undefined) | 21.4%
CCOc1ccc(C2C(C(=O)Nc3cccnc3)=C(C)Nc3nc(CCCO)nn32)cc1OC (centres undefined) | 14.8%
N#Cc1c(-c2ccc(F)cc2)cc(-c2ccccc2)nc1SCC(=O)N1CCC[C@@H]1C(=O)O | 36.3%
CCC(C)N1C(=O)S/C(=C/c2ccc(C(=O)O)cc2)C1=O (centres undefined) | 0%

Structure (SMILES) | inhibition
CCOC(=O)c1cn(C2CC2)c2cc(N3CCC4=C(C3)/C(=N/O)C(C)CS4)c(N)cc2c1=O (centres undefined) | 91.2%
CCOC(=O)c1cn(C2CC2)c2c(C)c(N3CCC4=C(C3)/C(=N/O)C(C)CS4)c(N)cc2c1=O (centres undefined) | 90%
CCOC(=O)c1cn(C2CC2)c2cc(N3CCNCC3)c(F)cc2c1=O | 20.8%
Cc1ccc(S(=O)(=O)Nc2ccc3[nH]c(-c4ccco4)nc3c2)cc1 | 67.5%
CN(C)CCCN1c2ccccc2Sc2ccc(Cl)cc21 | 76%
Cn1c(-c2ccccc2)cc(=O)c2cc(O)c(O)cc21 | 0%
CCCOc1ccc(-c2cc(=O)c3ccccc3n2C)cc1 | 3.9%
CCCOc1ccc(-c2cc(OCCN3CCCCC3)c3ccccc3n2)cc1 | 88.5%
Cc1ccc(S(=O)(=O)Nc2ccc3c(c2)nc(C)n3Cc2ccccc2)cc1 | 30.6%
CCOC(=O)c1cn(C2CC2)c2cc(N3CCC4=C(C3)/C(=N/O)C(C)CS4)c(F)cc2c1=O (centres undefined) | 22.5%
OCCN1CCN(CC/C=C2/c3ccccc3Sc3ccc(C(F)(F)F)cc32)CC1 | 82%
COc1cc2c(=O)cc(-c3ccc(O)cc3)n(C)c2cc1OC | 0%
CCOC(=O)c1cn(C2CC2)c2cc(N3CCC4=C(C3)C(O)CCS4)c(N)cc2c1=O (centres undefined) | 26.3%
CCOC(=O)c1cn(C2CC2)c2c(C)c(N3CCC4=C(C3)/C(=N/O)CCS4)c(N)cc2c1=O | 36.2%
O=C(O)c1ccc(N2C(=O)C[C@@H](S/C(=N\c3ccccc3)Nc3ccccc3)C2=O)cc1 | 0%
C=CCOc1c(I)cc(/C=C2\C(=O)N(c3ccc(C(=O)O)cc3)N=C2c2ccccc2)cc1OC | 3.8%
O=C(CSc1nnc(CNc2ccc(F)cc2)o1)N1c2ccccc2Sc2ccccc21 | 11.5%
CCC(C)N1C(=O)S/C(=C\c2ccc(N3CCCC3)o2)C1=O (centres undefined) | 0%
CN(C)CCOc1ccc(-c2cc(=O)c3ccccc3n2C)cc1 | 4.4%
Cc1ccc(-n2c(SCc3ccc(C(=O)O)cc3)nnc2-c2ccc(Cl)cc2)cc1 | 1.3%
CCOc1cc(C2C(C#N)=C(N)Oc3[nH]nc(C)c32)ccc1OCc1cccc(F)c1 (single isomer, unassigned) | 4.9%
CCOC(=O)c1cn(C2CC2)c2c(C)c(N3CCC4=C(C3)/C(=N/OC)CCS4)c(N)cc2c1=O | 54.4%
